From ChEMBL document CHEMBL1157524, “Synthesis and SAR of a mGluR5 allosteric partial antagonist lead: unexpected modulation of pharmacology with slight structural modifications to a 5-(phenylethynyl)pyrimidine scaffold” (Bioorg Med Chem Lett, 2008)

Tests used:
[1] = target: Metabotropic glutamate receptor 5 (Rattus norvegicus) (UniProt P31424); experiment: Induction of rat mGluR5 activation expressed in HEK293A cells assessed as maximal response in presence of glutamate; format: cell-based; settings: HEK293-A
Summary of the method: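 Potentiator mode in rat mGluR5 HEK293A cells loaded with Fluo4-AM (4.0 µM, 45 min, 37 °C) in HBSS/20 mM Hepes/2.5 mM probenecid, pH 7.4. Compound added at 19 s, then submaximal glutamate (150–165 nM) at 109 s. Calcium fluorescence read and compared with maximal glutamate response. Vehicle 0.3% DMSO. Triplicate on three days.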

[2] = target: Metabotropic glutamate receptor 5 (Rattus norvegicus) (UniProt P31424); experiment: (§1) Antagonist activity at rat mGluR5 expressed in HEK293A cells assessed as inhibition of glutamate-induced calcium fluorescence; format: functional, cell-based; design: concentration or dose not given beside the values; settings: HEK293-A
[3] = target: T1, Metabotropic glutamate receptor 5 (Rattus norvegicus, UniProt P31424); experiment: as §1; format: functional, cell-based, HEK293-A
[4] = target: T1, Metabotropic glutamate receptor 5; experiment: Activity at rat mGluR5 expressed in HEK293A cells; format: cell-based, HEK293-A
[5] = target: T1, Metabotropic glutamate receptor 5; experiment: Displacement of [3H]methoxy-PEPy from rat mGluR5 expressed in HEK293A cells; format: cell-based, HEK293-A
Summary of the method: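 Membranes from HEK293A cells with rat mGluR5 were incubated with 2 nM (final) [³H]methoxy-PEPy in 50 mM Tris, 0.9% NaCl, pH 7.4. Incubation was 60 min at room temperature with shaking. Bound ligand was separated by GF/B filtration with four buffer washes and counted by scintillation. MPEP defined nonspecific binding. Triplicate on three days.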

Metabotropic glutamate receptor 5 (Rattus norvegicus), sequence (P31424 21-1203 limits assumed): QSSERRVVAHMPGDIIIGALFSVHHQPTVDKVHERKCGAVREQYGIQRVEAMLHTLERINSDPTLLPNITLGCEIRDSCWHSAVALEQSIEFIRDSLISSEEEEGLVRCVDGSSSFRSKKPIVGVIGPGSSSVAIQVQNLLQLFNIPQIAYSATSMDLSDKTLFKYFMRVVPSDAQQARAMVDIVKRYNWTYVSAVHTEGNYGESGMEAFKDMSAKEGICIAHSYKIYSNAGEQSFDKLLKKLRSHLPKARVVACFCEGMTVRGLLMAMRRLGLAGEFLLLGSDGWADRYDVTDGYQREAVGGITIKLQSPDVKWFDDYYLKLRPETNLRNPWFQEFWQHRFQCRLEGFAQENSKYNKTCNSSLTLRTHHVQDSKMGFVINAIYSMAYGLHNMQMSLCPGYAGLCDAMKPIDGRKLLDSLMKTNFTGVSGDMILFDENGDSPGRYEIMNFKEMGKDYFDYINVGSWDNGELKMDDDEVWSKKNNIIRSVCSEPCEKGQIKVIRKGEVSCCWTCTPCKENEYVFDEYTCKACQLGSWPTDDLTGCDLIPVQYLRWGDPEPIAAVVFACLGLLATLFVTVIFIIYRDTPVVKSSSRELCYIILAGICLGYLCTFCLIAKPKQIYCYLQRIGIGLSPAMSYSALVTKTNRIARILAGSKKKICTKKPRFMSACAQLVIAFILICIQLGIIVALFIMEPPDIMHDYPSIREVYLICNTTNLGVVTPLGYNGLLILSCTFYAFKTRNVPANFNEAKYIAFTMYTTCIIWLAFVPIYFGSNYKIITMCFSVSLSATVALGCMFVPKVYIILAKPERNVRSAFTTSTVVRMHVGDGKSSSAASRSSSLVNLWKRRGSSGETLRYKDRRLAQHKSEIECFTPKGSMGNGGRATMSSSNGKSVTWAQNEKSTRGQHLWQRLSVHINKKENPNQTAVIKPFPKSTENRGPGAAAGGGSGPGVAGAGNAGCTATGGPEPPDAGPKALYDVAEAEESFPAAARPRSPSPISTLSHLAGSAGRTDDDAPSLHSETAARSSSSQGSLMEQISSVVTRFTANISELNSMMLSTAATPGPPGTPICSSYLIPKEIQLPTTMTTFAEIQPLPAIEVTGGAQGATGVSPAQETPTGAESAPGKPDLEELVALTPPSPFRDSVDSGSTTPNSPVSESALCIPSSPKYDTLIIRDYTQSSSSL
T1 sequence (P31424 whole entry): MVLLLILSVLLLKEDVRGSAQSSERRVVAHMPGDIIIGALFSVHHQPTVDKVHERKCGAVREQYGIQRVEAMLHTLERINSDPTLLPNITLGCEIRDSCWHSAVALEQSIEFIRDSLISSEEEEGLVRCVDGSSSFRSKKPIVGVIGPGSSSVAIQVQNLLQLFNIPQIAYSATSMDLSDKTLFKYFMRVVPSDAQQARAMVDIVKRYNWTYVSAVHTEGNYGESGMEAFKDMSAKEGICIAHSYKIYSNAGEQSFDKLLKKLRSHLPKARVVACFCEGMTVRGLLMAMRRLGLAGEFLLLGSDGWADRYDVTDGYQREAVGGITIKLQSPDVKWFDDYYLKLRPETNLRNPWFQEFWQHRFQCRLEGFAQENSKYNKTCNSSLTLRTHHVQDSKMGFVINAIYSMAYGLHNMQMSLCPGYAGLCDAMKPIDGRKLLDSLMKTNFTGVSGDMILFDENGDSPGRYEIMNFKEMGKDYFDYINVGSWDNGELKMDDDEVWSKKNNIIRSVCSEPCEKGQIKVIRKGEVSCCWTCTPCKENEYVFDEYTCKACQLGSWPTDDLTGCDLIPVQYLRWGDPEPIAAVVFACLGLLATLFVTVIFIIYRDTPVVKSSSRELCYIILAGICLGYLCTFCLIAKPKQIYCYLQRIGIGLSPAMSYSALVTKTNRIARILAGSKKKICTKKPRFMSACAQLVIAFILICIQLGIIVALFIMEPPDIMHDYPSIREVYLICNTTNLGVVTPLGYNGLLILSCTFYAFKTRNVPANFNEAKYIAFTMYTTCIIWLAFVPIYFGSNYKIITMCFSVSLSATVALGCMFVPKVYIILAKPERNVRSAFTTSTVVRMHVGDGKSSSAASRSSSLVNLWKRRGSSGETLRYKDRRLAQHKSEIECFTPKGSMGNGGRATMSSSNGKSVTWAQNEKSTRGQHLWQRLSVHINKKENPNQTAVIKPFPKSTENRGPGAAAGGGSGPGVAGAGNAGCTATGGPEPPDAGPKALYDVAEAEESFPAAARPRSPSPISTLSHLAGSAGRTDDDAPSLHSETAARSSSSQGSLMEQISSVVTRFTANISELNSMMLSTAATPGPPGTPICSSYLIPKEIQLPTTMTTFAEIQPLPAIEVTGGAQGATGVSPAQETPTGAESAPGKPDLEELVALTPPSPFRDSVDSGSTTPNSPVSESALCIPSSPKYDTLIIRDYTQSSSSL

| SMILES | Activity [2] | IC50 [3] | other results |
| --- | --- | --- | --- |
| Fc1cccc(/C=N/N=C/c2cccc(F)c2)c1 |  |  | Activity [1]: < 70% |
| COc1cccc(C#Cc2ccc(C)cn2)c1 | 50% |  |  |
| Cc1cccc(C#Cc2cncnc2)c1 | 100% | 7 nM |  |
| Clc1ccc(C#Cc2cncnc2)cc1 |  |  | EC50 [4]: 3900 nM |
| O=Cc1ccc(C#Cc2cncnc2)cc1 |  |  | EC50 [4]: 7900 nM |
| O=C(Nc1cccc(F)c1)c1cccc(Cl)c1 | 58% |  | EC50 [3]: 297 nM |
| FC(F)(F)c1cccc(C#Cc2cncnc2)c1 | 100% | 450 nM |  |
| Fc1cc(F)cc(C#Cc2cncnc2)c1 | 100% | 6400 nM |  |
| C(#Cc1cncnc1)c1ccccc1 | 71% | 480 nM | Ki [5]: 126 nM |
| O=C(Nc1ccc(Cl)cc1CN1C(=O)c2ccccc2C1=O)c1ccccc1O |  |  | Activity [1]: < 70% |
| N#Cc1cccc(C(=O)Nc2cc(-c3ccccc3)nn2-c2ccccc2)c1 |  |  | Activity [1]: < 70% |
| C(#Cc1cncnc1)c1ccc(-c2ccccc2)cc1 | 100% | 7800 nM |  |
| Cc1ccc(C#Cc2cncnc2)cc1 |  |  | Activity [1]: 99%; EC50 [4]: 3300 nM |
| Clc1cccc(C#Cc2cncnc2)c1 | 100% | 34 nM |  |
| Cc1ccc(C)c(C#Cc2cncnc2)c1 | 58% | 11200 nM |  |
| Cc1ccc(C#Cc2cncc(Br)c2)nc1 | 50% |  |  |
| CCc1ccc(C#Cc2cncnc2)cc1 |  |  | EC50 [4]: 18800 nM |
| Cc1cc(C#Cc2cncnc2)ccc1F | 100% | 350 nM |  |
